An excerpt weighted towards active compounds, which were near 1.8% of everything screened.
PG9 Ab binder – small molecules binding HIV-1 gp120 antibody PG9. hit rate 0.43% among 360,000. AID 624416. TR-FRET gp120-PG9 antibody binding. inhibition, % at 6.7 µM; in the data active = inhibition above about 8.5%
NR1D1 modulator – Rev-erb alpha (human) modulation; P20393; activity, % at 10 µM; Rev-erbα–FITC-DNA binding, fluorescence polarization, 90 min; hit rate 0.79% among 370,000;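 active = activity above about 14%, limit read from the data; passing the limit was not always enough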
Rin1 Abl inh – human Rin1-Abl interaction inhibition; AID 588664; hit rate 0.4% among 360,000; P00519+Q13671; inhibition, % at 7.35 µM; TR-FRET Rin1/Abl binding, biochemical; in the data active = inhibition above about 5%, passing the limit was not always enough
TbMetRS inhib – Trypanosoma brucei MetRS inhibition | purified T. brucei MetRS, ATP depletion, Kinase-Glo luminescence | inhibition, % at 11.9 µM | hit rate 0.4% among 360,000 | AID 624268;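 active = inhibition above a per-plate cutoff of the control wells' mean inhibition plus 3 SD, cut at about 5.5% in these data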
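Material: T. brucei methionyl-tRNA synthetase, purified; reagent: substrates ATP, L-methionine and bulk Escherichia coli tRNA; dosing: 11.9 µM single point; timing: 15 min plus 2 h at 25 °C; detection: luminescence of leftover ATP; evaluation: % inhibition; control set: DMSO-only wells as low control; replicates: singlicate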
PG9 binder conf – PG9 antibody binding, confirmed; inhibition, % at 6.7 µM; shares compounds with PG9 Ab binder; TR-FRET PG9 antibody binding, biochemical; AID 651571; hit rate 90% among 1,500; in the data active = inhibition above about 9%
PGV04 Ab binding – binds control antibody PGV04 in PG9 binder counter-screen. AID 651604. TR-FRET PGV04 antibody-gp120 binding, biochemical. shares compounds with PG9 Ab binder. hit rate 95% among 1,500. inhibition, % at 6.7 µM; in the data active = inhibition above about 9.5%
PG9 bind DR – PG9 antibody binding, dose response | shares compounds with PG9 Ab binder | TR-FRET PG9 antibody-gp120 binding inhibition | IC50, µM | 95 tested, under 10 active | AID 651848; in the data active = IC50 below about 10 µM
PGV04 DR counter – counter-screen for PG9 binders: binding to control antibody PGV04. shares compounds with PG9 Ab binder. TR-FRET binding to control antibody PGV04. IC50, µM. hit rate 20% among 95. AID 651937
PG126 binding DR – binds control antibody PG126 in PG9 counter-screen | AID 651939 | hit rate 20% among 95 | IC50, µM | TR-FRET binding to antibody PG126, counterscreen | shares compounds with PG9 Ab binder
Of the large screens only hits and unclear results are named; the others gave an inactive call (follow-up assays come after a bar, where shown). Cut-off read from the data, not from the text of the source, unless noted: active = IC50 below about 9 µM; inactive = the rest.

COc1ccc(C(=O)COC(=O)c2ccc(-n3cnnn3)cc2)c(OC)c1	PG9 Ab binder 24 | PG9 binder conf 36 | PGV04 Ab binding 44
OC[C@H]1O[C@@H](Oc2ccc3cc(Br)ccc3c2)[C@H](O)[C@@H](O)[C@H]1O	PG9 Ab binder 11 | PG9 binder conf 17 | PGV04 Ab binding 24
CCC(C(=O)NC1CCCCC1)n1c2ccccc2c2nc(=O)cc(C)n21 (configuration not stated)	PG9 Ab binder 16 | PG9 binder conf inactive | PGV04 Ab binding 9.5
CCN(c1ccccc1)S(=O)(=O)c1ccc2[nH]cc(C(=O)N3CCOCC3)c(=O)c2c1	PG9 Ab binder 9.1 | PG9 binder conf inactive | PGV04 Ab binding 9.9
O=C(NNC(=O)c1ccccc1F)c1ccc(-n2cncn2)c([N+](=O)[O-])c1	none
CCOC(=O)/C(C#N)=C1/C=C(C)NC(c2ccccc2O)=N1	PG9 Ab binder 24 | PG9 binder conf 27 | PGV04 Ab binding 34
CCOC(=O)[C@H]1[C@H]2COc3ccccc3[C@@H]2N2C(=O)[C@@H](C)NC(=O)[C@@]12C	none
CCCC(=O)Nc1nnc(-c2cccc(OCC)c2)s1	PG9 Ab binder 16 | PG9 binder conf 22 | PGV04 Ab binding 39
C=CCNC(=O)c1cc(-c2ccc(Br)cc2)on1	PG9 Ab binder 9.4 | PG9 binder conf 25 | PGV04 Ab binding 28
COc1ccc(/C=C(\C#N)c2nc3ccccc3[nH]2)cc1O	none
COC(=O)c1cc(-c2ccc3ccccc3c2)c(=O)n2c1CCC2	none (no result: PG9 Ab binder, Rin1 Abl inh, TbMetRS inhib)
CC1Cc2ccccc2N1C(=O)CSc1ncccn1 (configuration not stated)	none
Cc1[nH]c(=S)c(C#N)c2c1CCCC2	none
Cc1cc(C)cc(NC(=O)C2CCN(S(=O)(=O)c3ccc4[nH]c(=O)ccc4c3)CC2)c1	PG9 Ab binder 13 | PG9 binder conf 16 | PGV04 Ab binding 30
COc1ccc(-c2cc(-n3c(C(F)(F)F)nc4ccccc43)n(CCC#N)n2)cc1	none
Cc1nc2ccccn2c1CN(C)C(=O)C1CCC(=O)N(Cc2cccc(F)c2)C1 (configuration not stated)	none
O=C(/C=C/Nc1ccccc1)C(F)(F)F	PG9 Ab binder 9.3 | PG9 binder conf inactive | PGV04 Ab binding inactive
Cc1ccnc(N2CCC(C(=O)Nc3ccc4c(c3)CCC4)CC2)n1	PG9 Ab binder 37 | PG9 binder conf 44 | PGV04 Ab binding 61
COC(=O)c1c(NC(=O)c2ccoc2C)sc2c1CCC2	none
Cc1ccc(/C=N/NC(=O)CCCOc2ccc(Cl)cc2Cl)cc1	none
O=c1[nH]c(CCl)nc2cc(-c3ccc(F)cc3)sc12	none
O=C(Nc1ncc(Cc2ccc(SC(F)F)cc2)s1)c1ccc(OC(F)F)cc1	PG9 Ab binder 22 | PG9 binder conf 12 | PGV04 Ab binding 18
CCC(C)c1ccccc1NC(=O)CN(CC)CC(=O)Nc1ccc2c(c1)OCCO2 (configuration not stated)	none
CN(C)c1ccc(-c2nnc(-c3ccc(S(=O)(=O)C(F)F)cc3)o2)cc1	PG9 Ab binder 11 | PG9 binder conf 17 | PGV04 Ab binding 20
N#C/C(=C(/O)COC(=O)COc1cccc(Br)c1)c1nc2ccccc2[nH]1	PG9 Ab binder 12 | PG9 binder conf 19 | PGV04 Ab binding 31
Cc1ccccc1C(=O)Nc1nnc(S(=O)(=O)N2CCCCC2)s1	PG9 Ab binder 24 | PG9 binder conf 32 | PGV04 Ab binding 40
CC(C)CNC(=O)c1[nH]c(C(F)(F)F)nc1-c1ccccc1	none
Cc1nn(C)c(C)c1NC(=O)CSc1nc(C2CC2)nc2c1cnn2-c1ccccc1	PG9 Ab binder 13 | PG9 binder conf 43 | PGV04 Ab binding 74
COCc1cc(N2CCN(C(=O)OC(C)(C)C)C[C@@H]2C)ccc1Br	none (no result: Rin1 Abl inh, TbMetRS inhib)
Nc1cc2sc(-c3ccc(C(=O)O)cc3)nc2cc1Cl	PG9 Ab binder 8.6 | PG9 binder conf 12 | PGV04 Ab binding 20
O=C(Nc1nc(=O)c2ccccc2s1)c1ccccc1	PG9 Ab binder 29 | PG9 binder conf 51 | PGV04 Ab binding 69
Cn1c(=O)oc2cc(S(=O)(=O)N3CCN(c4cccc(C(F)(F)F)c4)CC3)ccc21	none (no result: PG9 Ab binder, Rin1 Abl inh, TbMetRS inhib)
Cc1nc(C)c2c(=O)cc(-c3ccccc3)[nH]c2n1	none
CCN(CC)S(=O)(=O)c1cccc(NC(=O)COC(=O)/C=C/c2cccs2)c1	none
CCCCN1C[C@H](Cc2ccccc2)[C@@H](CC(=O)Nc2ccccc2)C1=O	none
CCOC(=O)c1c(N)sc(=S)c2c1CCC2	PG9 Ab binder 9.5 | PG9 binder conf inactive | PGV04 Ab binding 10
CC(C)Cc1c2c([nH]c(=S)c1C#N)CCCC2	PG9 Ab binder 15 | PG9 binder conf inactive | PGV04 Ab binding inactive
Cc1ccccc1CN[C@@H]1CC[C@@]23CCCN2C(=O)CCC[C@H]3C1	none (no result: PG9 Ab binder, Rin1 Abl inh, TbMetRS inhib)
Cc1cc(C=O)c(C)n1-c1ccc(Oc2ccc([N+](=O)[O-])cn2)cc1	PG9 Ab binder 8.6 | PG9 binder conf 10 | PGV04 Ab binding 15
COc1ccc(NC(=O)c2c(NC(=O)CNCC(C)C)sc3c2CCC3)c(OC)c1	PG9 Ab binder 11 | PG9 binder conf 9.9 | PGV04 Ab binding 9.5 | PG9 bind DR inactive | PGV04 DR counter inactive | PG126 binding DR inactive
CCOc1cc(CCNC(=O)c2cc3ccsc3n2C)ccc1OC	none (no result: PG9 Ab binder, Rin1 Abl inh, TbMetRS inhib)
Cn1c(CNc2ccccc2F)nc2ccccc21	none (no result: PG9 Ab binder, Rin1 Abl inh, TbMetRS inhib)
Cc1cccc(N2CCN(C(=O)c3cccc(N4CCCC4=O)c3)C(C)C2)c1 (configuration not stated)	none
Nc1c(C(=O)NCc2ccccc2)sc2nc(N3CCOCC3)c3c(c12)CCCC3	PG9 Ab binder 10 | PG9 binder conf 8.6 | PGV04 Ab binding 16
CCCCn1c(NC(=O)c2ccco2)c(S(=O)(=O)c2ccc(C)cc2)c2nc3ccccc3nc21	PG9 Ab binder 18 | PG9 binder conf 21 | PGV04 Ab binding 25
COC(=O)c1cc2c(C)cc3ccc(C)cn3c-2c1C(=O)OC	PG9 Ab binder 11 | PG9 binder conf 17 | PGV04 Ab binding 22
O=C(NCCN1Cc2ccccc2C1=O)c1cccs1	PG9 Ab binder 50 | PG9 binder conf 10 | PGV04 Ab binding 11
O=C(COc1ncnc2ccc(Br)cc12)NCc1ccco1	none
COC(=O)c1ccc(OCC(=O)Nc2nn(-c3ccccc3)nc2C(N)=O)cc1	PG9 Ab binder 12 | PG9 binder conf 30 | PGV04 Ab binding 34
Cc1ccc(NC(=O)CSc2nc3ncc(Cl)cc3[nH]2)c(C)c1	none
Cc1cc(C)c2c(N)c(C(=O)Nc3cccc(C)c3C)sc2n1	PG9 Ab binder 8.9 | PG9 binder conf 46 | PGV04 Ab binding 70

Assay outcomes deposited in PubChem by several laboratories.
